# Measurements pooled from the literature.
# Organism: Candida albicans
# Effect on: microbial growth
SMILES,assay,test system,conditions,quantity,value
CN(C)c1ccc(-c2c(C(N)=S)c(N)n(N)c(=O)c2C#N)cc1,well diffusion,ATCC10231,500 µg/mL,inhibition zone,17 mm
Cc1nn(-c2ccccc2)c2c1C(c1ccco1)N(C(=O)c1ccncc1)N2 (centres unmarked),,MTCC183,,MIC,> 100 µg/mL
N#Cc1c(-c2ccc(OCc3ccccc3)cc2)c(C(N)=O)c(N)n(N)c1=O,well diffusion,ATCC10231,500 µg/mL,inhibition zone,10 mm
Cc1ccccc1NC(=O)C=Cc1ccc(O)c(O)c1,broth dilution,SC5314,,MIC,32 µg/mL
N#Cc1c(-c2ccc(Cl)cc2Cl)c(C(N)=O)c(N)n(N)c1=O,well diffusion,ATCC10231,500 µg/mL,inhibition zone,9 mm
Cc1nn(-c2ccccc2)c2c1C(c1cncs1)N(C(=O)c1ccncc1)N2 (centres unmarked),,MTCC183,,MIC,> 100 µg/mL
O=C1C(Br)=C(Br)C(=O)c2ccccc21,broth dilution,ATCC60193,24 h,MIC,3.12 µg/mL
Cc1nn(-c2ccccc2)c2c1C(c1ccc([N+](=O)[O-])cc1)N(C(=O)c1ccncc1)N2 (centres unmarked),,MTCC183,,MIC,> 100 µg/mL
O=C(C=Cc1ccc(O)c(O)c1)Oc1cccc2cccnc12,broth dilution,SC5314,,MIC,16 µg/mL
COC1=CC(=O)c2ccccc2C1=O,broth dilution,ATCC60193,24 h,MIC,25 µg/mL
CC1CCC(C(C)C)C(OC(=O)C=Cc2ccc(O)c(O)c2)C1 (centres unmarked),broth dilution,SC5314,,MIC,8 µg/mL
Cc1nn(-c2ccccc2)c2c1C(c1ccc(O)cc1)N(C(=O)c1ccncc1)N2 (centres unmarked),,MTCC183,,MIC,64 µg/mL
CC(=O)N1CCN(c2ccc(OCC3COC(Cn4ccnc4)(c4ccc(Cl)cc4Cl)O3)cc2)CC1 (centres unmarked),well diffusion,ATCC10231,500 µg/mL,inhibition zone,24 mm
COc1cc(Cc2cnc(N)nc2N)cc(OC)c1OC,broth dilution,SC5314,,MIC,64 µg/mL
Cc1nn(-c2ccccc2)c2c1C(c1ccc(Cl)cc1)N(C(=O)c1ccncc1)N2 (centres unmarked),,MTCC183,,MIC,0.25 µg/mL
CC(C)NCC(COc1cccc2ccccc12)OC(=O)C=Cc1ccc(O)c(O)c1 (centres unmarked),broth dilution,SC5314,,MIC,16 µg/mL
N#Cc1c(-c2ccc(OCc3ccccc3)cc2)c(C(N)=S)c(N)n(N)c1=O,well diffusion,ATCC10231,500 µg/mL,inhibition zone,10 mm
